Experimental data: the EternaBench riboswitch data

System: MS2 coat protein
Assay: apparent Kd, MS2 coat protein; higher = weaker binding; RNA-MaP array; FMN 200 µM where present
Outline: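 Designs were transcribed by stalled E. coli RNA polymerase on Illumina sequencing-chip clusters. They were titrated with SNAP-549-labelled MS2 coat protein from 0.7 or 1.5 nM, doubling to 3 µM, in 100 mM Tris-HCl pH 7.5, 80 mM KCl, 4 mM MgCl2, BSA, DTT, yeast tRNA and Tween-20, without and then with constant ligand. The apparent Kd is the median of filtered per-cluster fits after normalisation of green signal to red-channel RNA signal and control-cluster median Fmax.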

[1] = designed as: ON switch for flavin mononucleotide, no ligand
[2] = ligand present: flavin mononucleotide, designed as: ON switch for flavin mononucleotide
[3] = designed as: OFF switch for flavin mononucleotide, no ligand
[4] = ligand present: flavin mononucleotide, designed as: OFF switch for flavin mononucleotide

AAUUAACUCACAGGAUAUAGCAGAGGUCGAGUGAACUUACAGGCGACUAGGCUAGAAGGGUGACCACAUGAGGAUCACCCAUGU
apparent Kd [1]: 834 nM
apparent Kd [2]: 117 nM

AUAUUGUGAGGAUAUGAACUAAGUAUCGAAAGAUACUAAGUUCAGAAGGCACAUGAGGAUCACCCAUGUUUCUC
apparent Kd [3]: 76.7 nM
apparent Kd [4]: 729 nM

GGUCCAUCAUGAGGAUAUGGCACCUUAUUGGUGCCAGAAGGCAUGUCUAUUGACAUGAGGAUCACCCAUGUAUUAAUUUGGACC
apparent Kd [1]: 1040 nM
apparent Kd [2]: 80.7 nM

AUUAUAUAGGAAGGAUAUAGAAUAUUAUUUUAACAUGAGGAUCACCCAUGUAACCUUAUGUGUAGCUAGAAGGUCCAUUUGUUA
apparent Kd [4]: 315 nM

CACGUCCUCACAGGAUAUGCUGGACUUUGUCCAGCAGAAGGGUGAAACAUGAGGAUCACCCAUGUUAGGACGUGUAUAUUUAAU
apparent Kd [1]: 86.7 nM
apparent Kd [2]: 625 nM

AAAAAAAAAAUGCAGGAUAUGGGAAAAAAAACAUGAGGAUCACCCAUGUAAAAAAAAAAAAAAAACUAGAAGGGUAAAAAAAAAAA
apparent Kd [1]: 80.2 nM
apparent Kd [2]: 62.3 nM

CGCAACUUUUCUCAUGUAAACAUGAGGAUCACCCAUGUAAUGAGAAGGAGGAGGAAGAGAGAAUCCUAGGAUAUCAGAGUUGCG
apparent Kd [3]: 7.12 nM
apparent Kd [4]: 6.01 nM

UAUAUAUAGUAAGGAUAUGUAAUUUUUUUAUAAACAGAAGGUACUGACAUGAGGAUCACCCAUGUUUUAGUGUGGGCAUGUAGA
apparent Kd [3]: 107 nM
apparent Kd [4]: 169 nM

GUGCAUGUGCGAACUAACCCACAUGAGGAUCACCCAUGUAGGAGAAGGGUCCGGAGGUGCCGUGGACAGGAUAUCCUACGCCUG
apparent Kd [3]: 23.2 nM
apparent Kd [4]: 30.9 nM

GGGCCGGUGGAGAAGGAGCUUGCGAAACGCAUGCUAGGAUAUCCACAUGAGGAUCACCCAUGUGGGAAUAUCUGAUUUUCACAG
apparent Kd [3]: 3.82 nM
apparent Kd [4]: 4.76 nM

AAAAGUAGAGGAUAUACAUGAGGAUCACCCAUGUAGAAAGGAAGUGUAUAUAUGGCGUGUAGAAGGCUGCAUGA
apparent Kd [3]: 38.3 nM
apparent Kd [4]: 39.2 nM

UGAACAAUGUAGAAGGCCCAUAUUUAUAUAUAGGGAGGAUAUACAUGAGGAUCACCCAUGUAAAGAGCAAGAGGACUUGACAGA
apparent Kd [3]: 9.27 nM
apparent Kd [4]: 15.7 nM

GCCAAGCAAAAUAAAAUAAAUAAAACAUGAGGAUCACCCAUGUAGGAUAUGCUACACAAAGUGUAGCAGAAGGACAAGCUUGGC
apparent Kd [3]: 14.6 nM
apparent Kd [4]: 19 nM

GACACUAUGUUUGUCAGAUAGAGAGAGGAUAUGGGUUAUGAGACAUGAGGAUCACCCAUGUUUAUUCAGAAGGCUCGAGUACGA
apparent Kd [1]: 90.9 nM
apparent Kd [2]: 11.8 nM

CUGGAUCACGCAGGAUAUUACAUGAGGAUCACCCAUGUCAGGACUGCAAUAUCGUCUCCUCAUUGUGAGAAGGGCGGAAUCAUU
apparent Kd [3]: 17.7 nM
apparent Kd [4]: 86.8 nM

UUUCCGCGAGGAUAUGCGGGUUGUGCUUUUCAUUUCUUACAACAUGAGGAUCACCCAUGUAGAAGGUGCUUCUU
apparent Kd [3]: 174 nM
apparent Kd [4]: 156 nM

AACGAAGAGGAGAAGGGUGAUGGGUCCUCAUGACCCGGAGGGCCGCGGCACAGGAUAUCCAUGUCACAUGAGGAUCACCCAUGU
apparent Kd [1]: 123 nM
apparent Kd [2]: 18.5 nM

UGCAUUACUUAGAAGGGAUAUAUAUAAUUUUAAUCAGGAUAUAGAUACAAUACAACAUGAGGACAUGAGGAUCACCCAUGUAUU
apparent Kd [1]: 19.9 nM
apparent Kd [2]: 14 nM

GUCGCUAGAGGAUAUACAAUGGUAUAUGAUCCUAGUGACAUACAUGAGGAUCACCCAUGUAGAAGGCUAGUAAU
apparent Kd [3]: 24.2 nM
apparent Kd [4]: 21.7 nM

AGAAACUACGAGAAGGACAUAUGGUACUUCAGCUACAUGAGGAUCACCCAUGUAGGAUAUCGUAGUUUCAGGAUCGUGAGAUCA
apparent Kd [3]: 5.65 nM
apparent Kd [4]: 6.02 nM

CCGGAUACGGGUAGCCUGACAUGAGGAUCACCCAUGUGAUCCUAGGAUAUGGAUCCUAAUUGGAUCCAGAAGGAGGUUGGCUAC
apparent Kd [1]: 860 nM
apparent Kd [2]: 436 nM

UGCGCUCGGGUGAGGAUAUUAGGACUACAAUUGUAUGAGAAGGCACAUGAGGAUCACCCAUGUGGGUGAGCGCC
apparent Kd [3]: 922 nM
apparent Kd [4]: 420 nM

CAAACAAGUGCGAGCUGACACAUGAGGAUCACCCAUGUAACACAGGAUAUCUGUCAAGGCGUGAAAGAGAAGGGUGGUCGGAAA
apparent Kd [1]: 226 nM
apparent Kd [2]: 375 nM

GGUCCGUAACAGAAGGCCGUAACUGGCGGUGGCGGAGGAUAUGUGGGCGGCCCUUGACAACAUGAGGAUCACCCAUGUAUGUAA
apparent Kd [1]: 41.3 nM
apparent Kd [2]: 113 nM

CGUUGACAUGAGGAUCACCCAUGUCAGAUCUGGUCAGGAUAUGGUGUGGUUUGGCUAUUGCCAGAAGGGACGUCUG
apparent Kd [1]: 43.1 nM
apparent Kd [2]: 46.8 nM

AUAAUAGAGUCAGGAUAUGGACAUGAGGAUCACCCAUGUGCAGGGAUCCUCCCAGAAGGGACAUCUAAACAAAAGGCGCUAUCC
apparent Kd [3]: 307 nM
apparent Kd [4]: 147 nM

GUAGCAUACCGAGGAUAUUCCCGGAAACGGAAAACAUGAGGAUCACCCAUGUGGCGAAAGCCUUGGGAGAAGGCGGAAUGCUAC
apparent Kd [1]: 25.4 nM
apparent Kd [2]: 19.4 nM

CAGCAUCAUGUAGGAUAUGCGUGGCGAAGCUAUGCAGAAGGACAUGAGGAUCACCCAUGUCUUACCUAGCGUACUAGGUUGCUG
apparent Kd [3]: 7.3 nM
apparent Kd [4]: 16.6 nM

GCCCGGGCUAACAUGAGGAUCACCCAUGUGUUAUACUUAAUAUAGGAUAUGUUUAUACUUUUUGGGCAGAAGGAUGGCCCGGGC
apparent Kd [1]: 68.2 nM
apparent Kd [2]: 61.7 nM

UUCCUGUCAGGAUAUGACUAGAUGCACGAAAGUGUGUUUACUUAGAAGGGACAUGAGGAUCACCCAUGUAGUCC
apparent Kd [3]: 35.9 nM
apparent Kd [4]: 33.3 nM

GCACUGCAGCGGCGCACGAGACAUGAGGAUCACCCAUGUGACAGAAGGGACUUGUUAAAGGUAGGUCAGGAUAUGUCUUAAAAG
apparent Kd [1]: 219 nM
apparent Kd [2]: 65.8 nM

UUCAGCUCGUCAGGAUAUACGUCACUGCGUCAGCAGUGUGGUAAGAUCACAUGAGGAUCACCCAUGUAGAAGGGACGAGCUGAU
apparent Kd [3]: 13.7 nM
apparent Kd [4]: 235 nM

GCUGUCGCAUGAGGAUAUGGUCAGCUUUGCUGACCAGAAGGCAUGUCAAUAGACAUGAGGAUCACCCAUGUAGUAAGGGCGGCU
apparent Kd [1]: 466 nM
apparent Kd [2]: 48.8 nM

GUGUGUUGCGGGCAGGAUAUGUACUUGAGUACAUGAGGAUCACCCAUGUGCGGGUGUUUCACCCGACAGAAGGGCCUAUCGCGAC
apparent Kd [1]: 977 nM
apparent Kd [2]: 309 nM

AUGGUGCAGGUACAGGAUAUGUUGCUCGUAACAUGAGGAUCACCCAUGUACCUAUGAGAUUAAAUGCAGAAGGGUGCACACCACG
apparent Kd [1]: 784 nM
apparent Kd [2]: 62.7 nM

GCAUGUUAUGUCAGGAUAUACCUAUGGAUACAUAGGUAGAAGGGACAUGAGGAUCACCCAUGUCCUAACCAUGC
apparent Kd [3]: 11.8 nM
apparent Kd [4]: 15.1 nM

GGAAAACAUGAGGAUCACCCAUGUGAGGAUAUCGAUGUCCAAAAAGAGGUGCGGGACUCGAGAAGGCACUUGGA
apparent Kd [3]: 55.1 nM
apparent Kd [4]: 54 nM

UUUCCGCGAGGAUAUGCGGGUUGUGCUUUUCAUUUUUUAUAACAUGAGGAUCACCCAUGUAGAAGGUGCUUCUG
apparent Kd [3]: 78.7 nM
apparent Kd [4]: 71.6 nM

UGAACUAUGUAGAAGGCCCAUAUUUAUAUAUAGGGAGGAUAUACAUGAGGAUCACCCAUGUAAAGAGCAAGAGGACUUGUCAGA
apparent Kd [3]: 14.2 nM
apparent Kd [4]: 37.3 nM

CUUCAUUGUUGAGGAUAUAAUUAUAGGAUGUAGUUAGAAGGCGAACAUGAGGAUCACCCAUGUCAGGCAUGGAGACCCUUGACC
apparent Kd [3]: 519 nM
apparent Kd [4]: 624 nM

GUUUAGUGAGGAUAUGUGGCAUCGCCCGAGCGCGGUCGGCUACAGAAGGCACAUGAGGAUCACCCAUGUUUCUC
apparent Kd [3]: 38.6 nM
apparent Kd [4]: 585 nM

UUUUUAUUUGAAGGAUAUACUUAACAUGAGGAUCACCCAUGUGGUGUUGUGAGUGAGUGAGUUUAGUAGAAGGUCAAUUAUUUU
apparent Kd [3]: 373 nM
apparent Kd [4]: 703 nM

AAAUACGUUUCGUAGCAGUGUCAUCGAGAAGGCCCUGACAUGAGGAUCACCCAUGUUGUUACAUGGGAGGAUAUCGAUGAUAAA
apparent Kd [1]: 16.2 nM
apparent Kd [2]: 5.52 nM

AGUAAGAUGCAGAAGGUGCCAGCGAGAGCUGCACAUGAGGAUCACCCAUGUUGUCGGUGACGACGCAAGGAUAUGCAUCUUACA
apparent Kd [1]: 24.5 nM
apparent Kd [2]: 6.87 nM

AAUUAAUUAAUUAAUAUACAUGAGGAUCACCCAUGUAAGAUCAAGGAUAUCAGCUCGAUUAGAGCUGAGAAGGUGAUCACAUGU
apparent Kd [1]: 357 nM
apparent Kd [2]: 501 nM

AUAAAUCAUGUAGGAUAUGCGUGGCGAAGCUAUGCAGAAGGACAUGAGGAUCACCCAUGUCUAUCCGUCUGCGUACAGACGGAA
apparent Kd [3]: 26.2 nM
apparent Kd [4]: 216 nM

ACAUAAAUUCGAGGAUAUCGGUGAUAAAGAAGACGAGAAGGCGAUUAAAGAGAGAUGGUUAUAGACAUGAGGAUCACCCAUGUA
apparent Kd [1]: 28.6 nM
apparent Kd [2]: 22.8 nM

AAGCGAAAGCUAAAAUAUCUAUCAGAGGAUAUUUAUGAUACAUGAGGAUCACCCAUGUGGCACUGGGAGAAGGCUGAUAGAUAA
apparent Kd [1]: 11.6 nM
apparent Kd [2]: 6.15 nM

CCAUCAGCGGGCGGAUCGGUUGGACAUGAGGAUCACCCAUGUAGAAGGACCGGUGGAUUCCGGCGGUAGGAUAUACAUUUGGUG
apparent Kd [3]: 9.1 nM
apparent Kd [4]: 16.3 nM

CACAUGUGAGGAUAUGUAAUAAAGGCGACGCGGGUCGCCCGACAGAAGGCACAUGAGGAUCACCCAUGUGAUGA
apparent Kd [3]: 37 nM
apparent Kd [4]: 98 nM

AGGGCUGCUCAGGAUAUCCGUAAAAGCCGAGAAGGAGAAGGGAGCACAUGAGGAUCACCCAUGUGAUCCGAAAA
apparent Kd [3]: 21.6 nM
apparent Kd [4]: 44 nM

AAAACACAUGAGGAUCACCCAUGUGAGGAUAUGUUAAUUUCGGCCAAAGCCGAAAUUAACAGAAGGCACAUAAA
apparent Kd [3]: 49.9 nM
apparent Kd [4]: 45.1 nM

UUAUUGGGACAGAAGGGCAUUUACAUGAGGAUCACCCAUGUUCAUCAUUGCAGGAUAUGUAUUACAUGAGGAUCAUCUAUGUUA
apparent Kd [1]: 259 nM
apparent Kd [2]: 36.9 nM

CAGUGCAAUGUAGGAUAUGCUCAGGAUAACUGAGCAGAAGGACAUGAGGAUCACCCAUGUACUAUGAAAGAUAAUAAAGCACUG
apparent Kd [3]: 14.1 nM
apparent Kd [4]: 18.3 nM

AAACGACGUCAGAAGGCCGAUGGAUUUGACCACGGAGGAUAUGACAUGAGGAUCACCCAUGUGGUGCUUCUAACCCGCUGGGCC
apparent Kd [3]: 501 nM
apparent Kd [4]: 69.7 nM
